Experiments:
Plasmodium falciparum = assay: Antimalarial activity against Plasmodium falciparum Dd2 ring stage parasite assessed as decrease in parasite viability after 72 hrs by SYBR green 1 dye based assay; type: functional, organism-based
Summary of the method: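 Ring-stage cultures at 1% hematocrit and 1% parasitemia grown 72 h at 37 °C under 5% CO2, 5% O2, 90% N2 with increasing drug concentrations. Viability read by SYBR Green I DNA quantitation. IC50 from nonlinear regression, mean of three independent determinations each in duplicate, ± SEM.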

A2780 = assay: Cytotoxicity against human A2780 cells assessed as inhibition of cell growth after 2 days by Alamar blue assay; type: functional, cell-based; settings: A2780, 48 h
[1] = Plasmodium falciparum, Dd2, 72 h, read-out: IC50

| Compound | IC50 (Plasmodium falciparum; [1]) [µM] | IC50 (A2780) [µM] | IC50 (Plasmodium falciparum) |
| --- | --- | --- | --- |
| C=C[C@](C)(O)[C@@H]1C[C@@H]2[C@@]3(C)C(=O)CCC(C)(C)[C@@H]3CC[C@@]2(C)O1 | > 20 | > 50 |  |
| C=C[C@](C)(O)[C@@H]1C[C@@H]2[C@@]3(C)[C@@H](O)CCC(C)(C)[C@@H]3CC[C@@]2(C)O1 | > 20 | > 50 |  |
| COc1cc([C@@H]2Oc3c(OC)cc(/C=C/COC(C)=O)cc3[C@H]2COC(C)=O)ccc1O |  |  | Not Active |
| C=C[C@@](C)(OC(C)=O)[C@@H]1C[C@@H]2[C@@]3(C)C(=O)CCC(C)(C)[C@@H]3CC[C@@]2(C)O1 |  | > 50 | Not Active |
| COc1cc([C@@H]2Oc3c(OC)cc(/C=C/COC(=O)CC(C)C)cc3[C@H]2COC(=O)CC(C)C)ccc1O | > 20 |  |  |
| C=C[C@@](C)(OC(C)=O)[C@@H]1C[C@@H]2[C@@]3(C)[C@@H](O)CCC(C)(C)[C@@H]3CC[C@@]2(C)O1 | 7.3 | > 50 |  |
| COc1cc2c(C)cccc2ccc1=O | > 20 | > 50 |  |
| C[C@@H]1CC[C@H]2[C@@H](C)C(=O)O[C@@H]3O[C@@]4(C)CC[C@@H]1[C@]32OO4 [ARTEMISININ] | 0.0085 |  |  |

Source: ChEMBL document CHEMBL4145568, “Antiplasmodial Diterpenoids and a Benzotropolone from Petradoria pumila” (J Nat Prod, 2018)
